Tested on: U2OS
Assay: Multiplex assay against U2OS
Format: toxicity, cell-based
Conditions: human
Outline: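 Values for tubulin, mitochondrial-mass and membrane-permeability phenotypes are per cents of cells with healthy nuclei. These cells were identified by CellPathfinder machine-learning gating of live cells that had been stained at seeding with Hoechst33342, BioTracker Green Microtubule Cytoskeleton Dye, MitoTracker Red and Annexin V Alexa Fluor 680 and imaged on a CQ1 microscope at 37°C and 5% CO2 after compound addition. The gating first set Hoechst high-intensity objects apart from normal cells, then split normal cells into healthy, pyknosed or fragmented nuclei, and pyknosed cells into mitotic or apoptotic.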

[1] = 12 h, 1 µM, compound concentration 1 uM, replicate 1
[2] = 12 h, 1 µM, compound concentration 1 uM, replicate 2
[3] = 12 h, 10 µM, compound concentration 10 uM, replicate 1
[4] = 12 h, 10 µM, compound concentration 10 uM, replicate 2
[5] = 24 h, 1 µM, compound concentration 1 uM, replicate 1
[6] = 24 h, 1 µM, compound concentration 1 uM, replicate 2
[7] = 24 h, 10 µM, compound concentration 10 uM, replicate 1
[8] = 24 h, 10 µM, compound concentration 10 uM, replicate 2
[9] = 48 h, 1 µM, compound concentration 1 uM, replicate 1
[10] = 48 h, 1 µM, compound concentration 1 uM, replicate 2
[11] = 48 h, 10 µM, compound concentration 10 uM, replicate 1
[12] = 48 h, 10 µM, compound concentration 10 uM, replicate 2

CC(C)(O)C(=O)N1CCN(c2ccc(C(F)(F)F)c(C3=C(c4c[nH]c5ccccc45)C(=O)NC3=O)c2)CC1
Population Apoptotic (%) [1]: 88% | Population Fragmented Nuclei (%) [1]: 29% | Population Healthy Nuclei (%) [1]: 63% | Population Hoechst High Intensity Objects (%) [1]: 3% | Population Membrane Permeable-Phenotype (%) [1]: 5% | Population Mitochondria Different-Phenotype (%) [1]: 2% | Population Mitotic Cells (%) [1]: 11% | Population Normal (%) [1]: 96% | Population Pyknosed Nuclei (%) [1]: 7% | Population Tubulin-Different-Phenotype (%) [1]: 3% | Total Cell Count [1]: 238 | Population Apoptotic (%) [2]: 92% | Population Fragmented Nuclei (%) [2]: 14% | Population Healthy Nuclei (%) [2]: 75% | Population Hoechst High Intensity Objects (%) [2]: 1% | Population Membrane Permeable-Phenotype (%) [2]: 4% | Population Mitochondria Different-Phenotype (%) [2]: 4% | Population Mitotic Cells (%) [2]: 7% | Population Normal (%) [2]: 98% | Population Pyknosed Nuclei (%) [2]: 9% | Total Cell Count [2]: 134 | Population Apoptotic (%) [3]: 76% | Population Fragmented Nuclei (%) [3]: 37% | Population Healthy Nuclei (%) [3]: 46% | Population Hoechst High Intensity Objects (%) [3]: 6% | Population Membrane Permeable-Phenotype (%) [3]: 39% | Population Mitochondria Different-Phenotype (%) [3]: 23% | Population Mitotic Cells (%) [3]: 24% | Population Normal (%) [3]: 93% | Population Pyknosed Nuclei (%) [3]: 16% | Population Tubulin-Different-Phenotype (%) [3]: 30% | Total Cell Count [3]: 166 | Population Apoptotic (%) [4]: 50% | Population Fragmented Nuclei (%) [4]: 6% | Population Healthy Nuclei (%) [4]: 77% | Population Hoechst High Intensity Objects (%) [4]: 1% | Population Membrane Permeable-Phenotype (%) [4]: 14% | Population Mitochondria Different-Phenotype (%) [4]: 14% | Population Mitotic Cells (%) [4]: 50% | Population Normal (%) [4]: 98% | Population Tubulin-Different-Phenotype (%) [4]: 15% | Total Cell Count [4]: 148 | Population Apoptotic (%) [5]: 89% | Population Fragmented Nuclei (%) [5]: 27% | Population Healthy Nuclei (%) [5]: 61% | Population Hoechst High Intensity Objects (%) [5]: 3% | Population Membrane Permeable-Phenotype (%) [5]: 7% | Population Mitochondria Different-Phenotype (%) [5]: 3% | Population Mitotic Cells (%) [5]: 10% | Population Normal (%) [5]: 96% | Population Pyknosed Nuclei (%) [5]: 11% | Population Tubulin-Different-Phenotype (%) [5]: 5% | Total Cell Count [5]: 263 | Population Apoptotic (%) [6]: 82% | Population Fragmented Nuclei (%) [6]: 22% | Population Healthy Nuclei (%) [6]: 67% | Population Hoechst High Intensity Objects (%) [6]: 0% | Population Membrane Permeable-Phenotype (%) [6]: 4% | Population Mitochondria Different-Phenotype (%) [6]: 2% | Population Mitotic Cells (%) [6]: 17% | Population Normal (%) [6]: 100% | Population Pyknosed Nuclei (%) [6]: 9% | Population Tubulin-Different-Phenotype (%) [6]: 2% | Total Cell Count [6]: 172 | Population Apoptotic (%) [7]: 87% | Population Fragmented Nuclei (%) [7]: 48% | Population Healthy Nuclei (%) [7]: 27% | Population Hoechst High Intensity Objects (%) [7]: 6% | Population Membrane Permeable-Phenotype (%) [7]: 11% | Population Mitochondria Different-Phenotype (%) [7]: 34% | Population Mitotic Cells (%) [7]: 12% | Population Normal (%) [7]: 93% | Population Pyknosed Nuclei (%) [7]: 24% | Population Tubulin-Different-Phenotype (%) [7]: 15% | Total Cell Count [7]: 172 | Population Apoptotic (%) [8]: 70% | Population Fragmented Nuclei (%) [8]: 16% | Population Healthy Nuclei (%) [8]: 53% | Population Hoechst High Intensity Objects (%) [8]: 2% | Population Membrane Permeable-Phenotype (%) [8]: 15% | Population Mitochondria Different-Phenotype (%) [8]: 24% | Population Mitotic Cells (%) [8]: 29% | Population Normal (%) [8]: 97% | Population Pyknosed Nuclei (%) [8]: 29% | Population Tubulin-Different-Phenotype (%) [8]: 11% | Total Cell Count [8]: 152 | Population Apoptotic (%) [9]: 95% | Population Fragmented Nuclei (%) [9]: 21% | Population Healthy Nuclei (%) [9]: 65% | Population Hoechst High Intensity Objects (%) [9]: 3% | Population Membrane Permeable-Phenotype (%) [9]: 6% | Population Mitochondria Different-Phenotype (%) [9]: 4% | Population Mitotic Cells (%) [9]: 4% | Population Normal (%) [9]: 96% | Population Pyknosed Nuclei (%) [9]: 12% | Population Tubulin-Different-Phenotype (%) [9]: 5% | Total Cell Count [9]: 377 | Population Apoptotic (%) [10]: 85% | Population Fragmented Nuclei (%) [10]: 17% | Population Healthy Nuclei (%) [10]: 73% | Population Hoechst High Intensity Objects (%) [10]: 1% | Population Membrane Permeable-Phenotype (%) [10]: 7% | Population Mitochondria Different-Phenotype (%) [10]: 3% | Population Mitotic Cells (%) [10]: 14% | Population Normal (%) [10]: 98% | Population Pyknosed Nuclei (%) [10]: 9% | Population Tubulin-Different-Phenotype (%) [10]: 2% | Total Cell Count [10]: 233 | Population Apoptotic (%) [11]: 95% | Population Fragmented Nuclei (%) [11]: 57% | Population Healthy Nuclei (%) [11]: 11% | Population Hoechst High Intensity Objects (%) [11]: 14% | Population Membrane Permeable-Phenotype (%) [11]: 27% | Population Mitochondria Different-Phenotype (%) [11]: 16% | Population Mitotic Cells (%) [11]: 4% | Population Normal (%) [11]: 85% | Population Pyknosed Nuclei (%) [11]: 30% | Population Tubulin-Different-Phenotype (%) [11]: 11% | Total Cell Count [11]: 177 | Population Apoptotic (%) [12]: 96% | Population Fragmented Nuclei (%) [12]: 31% | Population Healthy Nuclei (%) [12]: 27% | Population Hoechst High Intensity Objects (%) [12]: 7% | Population Membrane Permeable-Phenotype (%) [12]: 17% | Population Mitochondria Different-Phenotype (%) [12]: 14% | Population Mitotic Cells (%) [12]: 3% | Population Normal (%) [12]: 92% | Population Pyknosed Nuclei (%) [12]: 41% | Population Tubulin-Different-Phenotype (%) [12]: 17% | Total Cell Count [12]: 163

CCc1nn2c(C)cc(C)nc2c1Cc1ccc(-c2nnc(C3CCNCC3)o2)cc1
Population Apoptotic (%) [1]: 42% | Population Fragmented Nuclei (%) [1]: 28% | Population Healthy Nuclei (%) [1]: 60% | Population Hoechst High Intensity Objects (%) [1]: 3% | Population Membrane Permeable-Phenotype (%) [1]: 12% | Population Mitochondria Different-Phenotype (%) [1]: 10% | Population Mitotic Cells (%) [1]: 57% | Population Normal (%) [1]: 96% | Population Pyknosed Nuclei (%) [1]: 10% | Population Tubulin-Different-Phenotype (%) [1]: 11% | Total Cell Count [1]: 251 | Population Apoptotic (%) [2]: 85% | Population Fragmented Nuclei (%) [2]: 9% | Population Healthy Nuclei (%) [2]: 84% | Population Hoechst High Intensity Objects (%) [2]: 2% | Population Membrane Permeable-Phenotype (%) [2]: 14% | Population Mitochondria Different-Phenotype (%) [2]: 17% | Population Mitotic Cells (%) [2]: 14% | Population Normal (%) [2]: 97% | Population Pyknosed Nuclei (%) [2]: 6% | Population Tubulin-Different-Phenotype (%) [2]: 4% | Total Cell Count [2]: 110 | Population Apoptotic (%) [3]: 68% | Population Fragmented Nuclei (%) [3]: 24% | Population Healthy Nuclei (%) [3]: 55% | Population Hoechst High Intensity Objects (%) [3]: 5% | Population Membrane Permeable-Phenotype (%) [3]: 26% | Population Mitochondria Different-Phenotype (%) [3]: 43% | Population Mitotic Cells (%) [3]: 31% | Population Normal (%) [3]: 94% | Population Pyknosed Nuclei (%) [3]: 20% | Population Tubulin-Different-Phenotype (%) [3]: 28% | Total Cell Count [3]: 214 | Population Apoptotic (%) [4]: 77% | Population Fragmented Nuclei (%) [4]: 8% | Population Healthy Nuclei (%) [4]: 76% | Population Hoechst High Intensity Objects (%) [4]: 2% | Population Membrane Permeable-Phenotype (%) [4]: 30% | Population Mitochondria Different-Phenotype (%) [4]: 62% | Population Mitotic Cells (%) [4]: 22% | Population Normal (%) [4]: 97% | Population Pyknosed Nuclei (%) [4]: 14% | Population Tubulin-Different-Phenotype (%) [4]: 44% | Total Cell Count [4]: 129 | Population Apoptotic (%) [5]: 80% | Population Fragmented Nuclei (%) [5]: 26% | Population Healthy Nuclei (%) [5]: 63% | Population Hoechst High Intensity Objects (%) [5]: 2% | Population Membrane Permeable-Phenotype (%) [5]: 4% | Population Mitochondria Different-Phenotype (%) [5]: 6% | Population Mitotic Cells (%) [5]: 20% | Population Normal (%) [5]: 97% | Population Pyknosed Nuclei (%) [5]: 10% | Population Tubulin-Different-Phenotype (%) [5]: 3% | Total Cell Count [5]: 296 | Population Apoptotic (%) [6]: 87% | Population Fragmented Nuclei (%) [6]: 13% | Population Healthy Nuclei (%) [6]: 80% | Population Hoechst High Intensity Objects (%) [6]: 3% | Population Membrane Permeable-Phenotype (%) [6]: 7% | Population Mitochondria Different-Phenotype (%) [6]: 12% | Population Mitotic Cells (%) [6]: 12% | Population Normal (%) [6]: 96% | Population Pyknosed Nuclei (%) [6]: 6% | Total Cell Count [6]: 130 | Population Apoptotic (%) [7]: 77% | Population Fragmented Nuclei (%) [7]: 24% | Population Healthy Nuclei (%) [7]: 55% | Population Hoechst High Intensity Objects (%) [7]: 3% | Population Membrane Permeable-Phenotype (%) [7]: 9% | Population Mitochondria Different-Phenotype (%) [7]: 40% | Population Mitotic Cells (%) [7]: 22% | Population Normal (%) [7]: 96% | Population Pyknosed Nuclei (%) [7]: 19% | Population Tubulin-Different-Phenotype (%) [7]: 7% | Total Cell Count [7]: 236 | Population Apoptotic (%) [8]: 71% | Population Fragmented Nuclei (%) [8]: 15% | Population Healthy Nuclei (%) [8]: 71% | Population Membrane Permeable-Phenotype (%) [8]: 16% | Population Mitochondria Different-Phenotype (%) [8]: 61% | Population Mitotic Cells (%) [8]: 28% | Population Pyknosed Nuclei (%) [8]: 13% | Population Tubulin-Different-Phenotype (%) [8]: 28% | Total Cell Count [8]: 163 | Population Apoptotic (%) [9]: 90% | Population Fragmented Nuclei (%) [9]: 17% | Population Healthy Nuclei (%) [9]: 71% | Population Hoechst High Intensity Objects (%) [9]: 2% | Population Membrane Permeable-Phenotype (%) [9]: 6% | Population Mitochondria Different-Phenotype (%) [9]: 2% | Population Mitotic Cells (%) [9]: 10% | Population Normal (%) [9]: 97% | Population Pyknosed Nuclei (%) [9]: 10% | Population Tubulin-Different-Phenotype (%) [9]: 4% | Total Cell Count [9]: 376 | Population Apoptotic (%) [10]: 85% | Population Fragmented Nuclei (%) [10]: 12% | Population Healthy Nuclei (%) [10]: 72% | Population Membrane Permeable-Phenotype (%) [10]: 7% | Population Mitochondria Different-Phenotype (%) [10]: 6% | Population Mitotic Cells (%) [10]: 14% | Population Pyknosed Nuclei (%) [10]: 14% | Total Cell Count [10]: 187 | Population Apoptotic (%) [11]: 82% | Population Fragmented Nuclei (%) [11]: 24% | Population Healthy Nuclei (%) [11]: 55% | Population Hoechst High Intensity Objects (%) [11]: 2% | Population Membrane Permeable-Phenotype (%) [11]: 10% | Population Mitochondria Different-Phenotype (%) [11]: 29% | Population Mitotic Cells (%) [11]: 17% | Population Normal (%) [11]: 97% | Population Pyknosed Nuclei (%) [11]: 19% | Population Tubulin-Different-Phenotype (%) [11]: 3% | Total Cell Count [11]: 290 | Population Apoptotic (%) [12]: 75% | Population Fragmented Nuclei (%) [12]: 12% | Population Healthy Nuclei (%) [12]: 71% | Population Membrane Permeable-Phenotype (%) [12]: 22% | Population Mitochondria Different-Phenotype (%) [12]: 31% | Population Mitotic Cells (%) [12]: 24% | Population Pyknosed Nuclei (%) [12]: 15% | Population Tubulin-Different-Phenotype (%) [12]: 18% | Total Cell Count [12]: 219

From ChEMBL document CHEMBL5058577, “EUbOPEN Chemogenomics Library 2 (Multiplex)” (2022)
